Measured values as given in ChEMBL document CHEMBL3046951, “Volatile constituents from the leaves of Callicarpa japonica Thunb. and their antibacterial activities” (2004).

What was measured:
Type in all cases: functional
Staphylococcus aureus [1] = experiment: Antimicrobial activity against Staphylococcus aureus ATCC 25923 assessed as growth inhibition rate at 43 mg/l after 72 hr by spectrophotometry; details: ATCC 25923, 72 h, read-out: GI
Listeria monocytogenes [2] = experiment: Antimicrobial activity against Listeria monocytogenes ATCC 19111 assessed as growth inhibition rate at 21.52 mg/l after 72 hr by spectrophotometry; details: ATCC 19111, 72 h, read-out: GI
Method in brief: (§1)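 L. monocytogenes was grown at 30 °C in tryptic soy broth, subcultured for 18 h, and exposed to pure volatile compounds (>95% purity). Growth was followed by Bioscreen C optical density every 24 h for 72 h against a 10% Tween 80 control.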

Salmonella typhimurium [3] = experiment: Antimicrobial activity against Salmonella enterica subsp. enterica serovar Typhimurium ATCC 14028 assessed as growth inhibition rate at 6.12 mg/l after 72 hr by spectrophotometry; details: ATCC 14028, 72 h, read-out: GI
Vibrio parahaemolyticus [4] = experiment: Antimicrobial activity against Vibrio parahaemolyticus ATCC 33844 assessed as growth inhibition rate at 43 mg/l after 72 hr by spectrophotometry; details: ATCC 33844, 72 h, read-out: GI
Staphylococcus aureus [5] = experiment: Antimicrobial activity against Staphylococcus aureus ATCC 25923 assessed as growth inhibition rate at 215.04 mg/l after 72 hr by spectrophotometry; details: ATCC 25923, 72 h, read-out: GI
Staphylococcus aureus [6] = experiment: Antimicrobial activity against Staphylococcus aureus ATCC 25923 assessed as growth inhibition rate at 107.52 mg/l after 72 hr by spectrophotometry; details: ATCC 25923, 72 h, read-out: GI
Staphylococcus aureus [7] = experiment: Antimicrobial activity against Staphylococcus aureus ATCC 25923 assessed as growth inhibition rate at 6.12 mg/l after 72 hr by spectrophotometry; details: ATCC 25923, 72 h, read-out: GI
Salmonella typhimurium [8] = experiment: Antimicrobial activity against Salmonella enterica subsp. enterica serovar Typhimurium ATCC 14028 assessed as growth inhibition rate at 107.52 mg/l after 72 hr by spectrophotometry; details: ATCC 14028, 72 h, read-out: GI
Method in brief: (§2)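 Salmonella Typhimurium ATCC 14028 grown in nutrient broth at 30 °C, precultured 24 h, then subcultured 1:100 for 18 h before testing. Single volatile compounds (>95% pure) were added. OD was read every 24 h over 72 h in a Bioscreen C, with 10% Tween 80 as the comparison control.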

Listeria monocytogenes [9] = experiment: Antimicrobial activity against Listeria monocytogenes ATCC 19111 assessed as growth inhibition rate at 247 mg/l after 72 hr by spectrophotometry; details: ATCC 19111, 72 h, read-out: GI; method in brief: as §1
Salmonella typhimurium [10] = experiment: Antimicrobial activity against Salmonella enterica subsp. enterica serovar Typhimurium ATCC 14028 assessed as growth inhibition rate at 43 mg/l after 72 hr by spectrophotometry; details: ATCC 14028, 72 h, read-out: GI; method in brief: as §2
Salmonella typhimurium [11] = experiment: Antimicrobial activity against Salmonella enterica subsp. enterica serovar Typhimurium ATCC 14028 assessed as growth inhibition rate at 21.52 mg/l after 72 hr by spectrophotometry; details: ATCC 14028, 72 h, read-out: GI; method in brief: as §2
Staphylococcus aureus [12] = experiment: Antimicrobial activity against Staphylococcus aureus ATCC 25923 assessed as growth inhibition rate at 247 mg/l after 72 hr by spectrophotometry; details: ATCC 25923, 72 h, read-out: GI
Bacillus cereus [13] = experiment: Antimicrobial activity against Bacillus cereus ATCC 11778 assessed as growth inhibition rate at 6.12 mg/l after 72 hr by spectrophotometry; details: ATCC 11778, 72 h, read-out: GI
Method in brief: (§3)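 Pure volatile compounds (purity >95%; one at 90%) were tested against B. cereus ATCC 11778. The strain was grown at 30 °C in nutrient broth for 24 h, then subcultured for 18 h. Optical density was read in a Bioscreen C every 24 h for 72 h, with 10% Tween 80 as the control.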

Staphylococcus aureus [14] = experiment: Antimicrobial activity against Staphylococcus aureus ATCC 25923 assessed as growth inhibition rate at 21.52 mg/l after 72 hr by spectrophotometry; details: ATCC 25923, 72 h, read-out: GI
Listeria monocytogenes [15] = experiment: Antimicrobial activity against Listeria monocytogenes ATCC 19111 assessed as growth inhibition rate at 215.04 mg/l after 72 hr by spectrophotometry; details: ATCC 19111, 72 h, read-out: GI; method in brief: as §1
Salmonella typhimurium [16] = experiment: Antimicrobial activity against Salmonella enterica subsp. enterica serovar Typhimurium ATCC 14028 assessed as growth inhibition rate at 215.04 mg/l after 72 hr by spectrophotometry; details: ATCC 14028, 72 h, read-out: GI; method in brief: as §2
Vibrio parahaemolyticus [17] = experiment: Antimicrobial activity against Vibrio parahaemolyticus ATCC 33844 assessed as growth inhibition rate at 21.52 mg/l after 72 hr by spectrophotometry; details: ATCC 33844, 72 h, read-out: GI
Bacillus cereus [18] = experiment: Antimicrobial activity against Bacillus cereus ATCC 11778 assessed as growth inhibition rate at 21.52 mg/l after 72 hr by spectrophotometry; details: ATCC 11778, 72 h, read-out: GI; method in brief: as §3
Listeria monocytogenes [19] = experiment: Antimicrobial activity against Listeria monocytogenes ATCC 19111 assessed as growth inhibition rate at 61.12 mg/l after 72 hr by spectrophotometry; details: ATCC 19111, 72 h, read-out: GI; method in brief: as §1
Listeria monocytogenes [20] = experiment: Antimicrobial activity against Listeria monocytogenes ATCC 19111 assessed as growth inhibition rate at 6.12 mg/l after 72 hr by spectrophotometry; details: ATCC 19111, 72 h, read-out: GI; method in brief: as §1
Vibrio parahaemolyticus [21] = experiment: Antimicrobial activity against Vibrio parahaemolyticus ATCC 33844 assessed as growth inhibition rate at 107.52 mg/l after 72 hr by spectrophotometry; details: ATCC 33844, 72 h, read-out: GI
Vibrio parahaemolyticus [22] = experiment: Antimicrobial activity against Vibrio parahaemolyticus ATCC 33844 assessed as growth inhibition rate at 247 mg/l after 72 hr by spectrophotometry; details: ATCC 33844, 72 h, read-out: GI
Listeria monocytogenes [23] = experiment: Antimicrobial activity against Listeria monocytogenes ATCC 19111 assessed as growth inhibition rate at 107.52 mg/l after 72 hr by spectrophotometry; details: ATCC 19111, 72 h, read-out: GI; method in brief: as §1
Escherichia coli [24] = experiment: Antimicrobial activity against Escherichia coli O157:H7 ATCC 43894 assessed as growth inhibition rate at 215.04 mg/l after 72 hr by spectrophotometry; details: O157:H7 ATCC 43894, 72 h, read-out: GI
Escherichia coli [25] = experiment: Antimicrobial activity against Escherichia coli O157:H7 ATCC 43894 assessed as growth inhibition rate at 6.12 mg/l after 72 hr by spectrophotometry; details: O157:H7 ATCC 43894, 72 h, read-out: GI
Bacillus cereus [26] = experiment: Antimicrobial activity against Bacillus cereus ATCC 11778 assessed as growth inhibition rate at 107.52 mg/l after 72 hr by spectrophotometry; details: ATCC 11778, 72 h, read-out: GI; method in brief: as §3
Vibrio parahaemolyticus [27] = experiment: Antimicrobial activity against Vibrio parahaemolyticus ATCC 33844 assessed as growth inhibition rate at 61.12 mg/l after 72 hr by spectrophotometry; details: ATCC 33844, 72 h, read-out: GI
Bacillus cereus [28] = experiment: Antimicrobial activity against Bacillus cereus ATCC 11778 assessed as growth inhibition rate at 61.12 mg/l after 72 hr by spectrophotometry; details: ATCC 11778, 72 h, read-out: GI; method in brief: as §3
Escherichia coli [29] = experiment: Antimicrobial activity against Escherichia coli O157:H7 ATCC 43894 assessed as growth inhibition rate at 43 mg/l after 72 hr by spectrophotometry; details: O157:H7 ATCC 43894, 72 h, read-out: GI
Staphylococcus aureus [30] = experiment: Antimicrobial activity against Staphylococcus aureus ATCC 25923 assessed as growth inhibition rate at 61.12 mg/l after 72 hr by spectrophotometry; details: ATCC 25923, 72 h, read-out: GI
Escherichia coli [31] = experiment: Antimicrobial activity against Escherichia coli O157:H7 ATCC 43894 assessed as growth inhibition rate at 61.12 mg/l after 72 hr by spectrophotometry; details: O157:H7 ATCC 43894, 72 h, read-out: GI
Method in brief: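 Authentic volatiles (>95% purity; 2,4-heptadienal 90%) tested against 18 h subcultures. Growth media: E. coli O157:H7 and S. aureus in tryptic soy broth at 37 °C; L. monocytogenes in tryptic soy broth at 30 °C; V. parahaemolyticus in tryptic soy broth + 3% NaCl at 37 °C; S. typhimurium in nutrient broth at 30 °C. Bioscreen C OD every 24 h for 72 h versus 10% Tween 80 control.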

Compound: CCC/C=C/C=O
- inhibition of growth at 43 µg/mL (Staphylococcus aureus [1]): 44.3%
- inhibition of growth at 21.52 µg/mL (Listeria monocytogenes [2]): 32%
- inhibition of growth at 6.12 µg/mL (Salmonella typhimurium [3]): 47.1%
- inhibition of growth at 43 µg/mL (Vibrio parahaemolyticus [4]): 100%
- inhibition of growth at 215.04 µg/mL (Staphylococcus aureus [5]): 100%
- inhibition of growth at 107.52 µg/mL (Staphylococcus aureus [6]): 96.7%
- inhibition of growth at 6.12 µg/mL (Staphylococcus aureus [7]): 29.2%
- inhibition of growth at 107.52 µg/mL (Salmonella typhimurium [8]): 98.9%
- inhibition of growth at 247 µg/mL (Listeria monocytogenes [9]): 99.7%
- inhibition of growth at 43 µg/mL (Salmonella typhimurium [10]): 83.4%
- inhibition of growth at 21.52 µg/mL (Salmonella typhimurium [11]): 63%
- inhibition of growth at 247 µg/mL (Staphylococcus aureus [12]): 100%
- inhibition of growth at 6.12 µg/mL (Bacillus cereus [13]): 90.5%
- inhibition of growth at 21.52 µg/mL (Staphylococcus aureus [14]): 28.7%
- inhibition of growth at 215.04 µg/mL (Listeria monocytogenes [15]): 99.8%
- inhibition of growth at 215.04 µg/mL (Salmonella typhimurium [16]): 99.4%
- inhibition of growth at 21.52 µg/mL (Vibrio parahaemolyticus [17]): 99.6%
- inhibition of growth at 21.52 µg/mL (Bacillus cereus [18]): 91.3%
- inhibition of growth at 61.12 µg/mL (Listeria monocytogenes [19]): 81.2%
- inhibition of growth at 6.12 µg/mL (Listeria monocytogenes [20]): 31%
- inhibition of growth at 107.52 µg/mL (Vibrio parahaemolyticus [21]): 99.8%
- inhibition of growth at 247 µg/mL (Vibrio parahaemolyticus [22]): 100%
- inhibition of growth at 107.52 µg/mL (Listeria monocytogenes [23]): 99.4%
- inhibition of growth at 215.04 µg/mL (Escherichia coli [24]): 97.3%
- inhibition of growth at 6.12 µg/mL (Escherichia coli [25]): 7.3%
- inhibition of growth at 107.52 µg/mL (Bacillus cereus [26]): 100%
- inhibition of growth at 61.12 µg/mL (Vibrio parahaemolyticus [27]): 99.8%
- inhibition of growth at 61.12 µg/mL (Bacillus cereus [28]): 98.7%
- inhibition of growth at 43 µg/mL (Escherichia coli [29]): 25.5%
- inhibition of growth at 61.12 µg/mL (Staphylococcus aureus [30]): 72.6%
- inhibition of growth at 61.12 µg/mL (Escherichia coli [31]): 47.5%
